Test results as given in article PMC3355778 (Frontiers in plant science, 2011).

Assays:
Assay type in all cases: biochemical
CPK1 = biological target: T1, CPK1 (Arabidopsis thaliana, UniProt Q06850); assay: Standard filter-based kinetic assay for kinase activity, CPK1
T1 sequence (Q06850 1-610): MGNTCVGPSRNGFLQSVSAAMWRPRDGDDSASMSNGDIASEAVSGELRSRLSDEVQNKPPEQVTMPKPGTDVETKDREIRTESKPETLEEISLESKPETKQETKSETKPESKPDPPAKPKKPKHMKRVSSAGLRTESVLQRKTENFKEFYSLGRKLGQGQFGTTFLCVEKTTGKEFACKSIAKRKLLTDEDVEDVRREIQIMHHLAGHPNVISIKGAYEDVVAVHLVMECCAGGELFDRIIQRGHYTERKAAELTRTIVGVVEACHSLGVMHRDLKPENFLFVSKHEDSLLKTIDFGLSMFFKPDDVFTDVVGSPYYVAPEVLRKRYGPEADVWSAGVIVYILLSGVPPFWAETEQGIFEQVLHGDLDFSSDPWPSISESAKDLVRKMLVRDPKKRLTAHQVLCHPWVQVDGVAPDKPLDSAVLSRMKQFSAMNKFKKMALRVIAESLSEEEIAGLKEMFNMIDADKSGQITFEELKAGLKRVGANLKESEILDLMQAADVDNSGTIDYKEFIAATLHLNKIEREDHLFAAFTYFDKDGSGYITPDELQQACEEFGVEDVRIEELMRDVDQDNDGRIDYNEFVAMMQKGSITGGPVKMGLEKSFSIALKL
Summary of the method: (§1)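 Recombinant Arabidopsis CPK, GST-N/6xHis-C fusion, affinity-purified. Reactions used 1 ng/µL kinase and 0.1 mg/mL BSA in Ca²⁺/EGTA-buffered kinase buffer (1.1 mM CaCl₂, 1 mM EGTA). Peptide substrate was 0–200 µM. Started with 50 µM ATP plus 0.375 µCi [γ-³³P]ATP, 12 min at RT. Aliquots went onto P81 paper, were washed in 75 mM phosphoric acid, and counted by scintillation. kcat is in nmol P/min/mg enzyme; KM by Lineweaver–Burk.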

CPK10 = biological target: T2, CPK10 (Arabidopsis thaliana, UniProt Q9M9V8); assay: Standard filter-based kinetic assay for kinase activity, CPK10
T2 sequence (Q9M9V8 1-545): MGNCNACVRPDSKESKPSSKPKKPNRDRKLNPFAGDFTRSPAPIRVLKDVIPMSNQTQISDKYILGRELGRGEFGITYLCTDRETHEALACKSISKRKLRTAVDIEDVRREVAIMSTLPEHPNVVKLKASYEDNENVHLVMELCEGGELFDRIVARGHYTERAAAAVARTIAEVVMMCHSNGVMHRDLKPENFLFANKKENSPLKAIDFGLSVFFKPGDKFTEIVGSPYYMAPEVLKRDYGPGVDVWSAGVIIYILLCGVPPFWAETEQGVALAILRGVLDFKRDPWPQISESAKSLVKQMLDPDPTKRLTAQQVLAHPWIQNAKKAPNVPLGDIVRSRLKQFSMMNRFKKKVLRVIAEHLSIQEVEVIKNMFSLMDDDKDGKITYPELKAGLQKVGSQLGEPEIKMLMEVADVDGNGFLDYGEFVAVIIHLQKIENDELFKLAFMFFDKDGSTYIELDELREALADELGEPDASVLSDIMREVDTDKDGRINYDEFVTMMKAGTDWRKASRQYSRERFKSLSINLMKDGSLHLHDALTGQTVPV
Summary of the method: as §1

CPK34 = CPK34 (Arabidopsis thaliana, UniProt Q3E9C0); assay: Standard filter-based kinetic assay for kinase activity, CPK34
Chain of CPK34 (Q3E9C0 whole entry): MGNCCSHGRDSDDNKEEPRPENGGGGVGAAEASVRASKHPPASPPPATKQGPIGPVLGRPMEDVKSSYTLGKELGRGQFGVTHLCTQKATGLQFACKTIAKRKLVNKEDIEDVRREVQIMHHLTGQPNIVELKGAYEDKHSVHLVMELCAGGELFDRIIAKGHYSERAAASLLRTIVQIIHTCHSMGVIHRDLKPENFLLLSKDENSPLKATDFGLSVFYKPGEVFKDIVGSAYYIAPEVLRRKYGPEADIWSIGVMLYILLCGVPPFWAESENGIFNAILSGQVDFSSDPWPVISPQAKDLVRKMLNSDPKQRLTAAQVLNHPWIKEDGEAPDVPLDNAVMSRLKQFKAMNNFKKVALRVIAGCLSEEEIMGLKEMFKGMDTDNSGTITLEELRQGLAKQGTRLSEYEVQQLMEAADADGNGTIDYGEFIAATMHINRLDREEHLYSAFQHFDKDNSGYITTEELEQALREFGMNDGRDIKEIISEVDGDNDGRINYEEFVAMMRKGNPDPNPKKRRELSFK
Summary of the method: as §1

CPK16 = biological target: T3, CPK16 (Arabidopsis thaliana, UniProt Q7XJR9); assay: Standard filter-based kinetic assay for kinase activity, CPK16
T3 sequence (Q7XJR9 1-571): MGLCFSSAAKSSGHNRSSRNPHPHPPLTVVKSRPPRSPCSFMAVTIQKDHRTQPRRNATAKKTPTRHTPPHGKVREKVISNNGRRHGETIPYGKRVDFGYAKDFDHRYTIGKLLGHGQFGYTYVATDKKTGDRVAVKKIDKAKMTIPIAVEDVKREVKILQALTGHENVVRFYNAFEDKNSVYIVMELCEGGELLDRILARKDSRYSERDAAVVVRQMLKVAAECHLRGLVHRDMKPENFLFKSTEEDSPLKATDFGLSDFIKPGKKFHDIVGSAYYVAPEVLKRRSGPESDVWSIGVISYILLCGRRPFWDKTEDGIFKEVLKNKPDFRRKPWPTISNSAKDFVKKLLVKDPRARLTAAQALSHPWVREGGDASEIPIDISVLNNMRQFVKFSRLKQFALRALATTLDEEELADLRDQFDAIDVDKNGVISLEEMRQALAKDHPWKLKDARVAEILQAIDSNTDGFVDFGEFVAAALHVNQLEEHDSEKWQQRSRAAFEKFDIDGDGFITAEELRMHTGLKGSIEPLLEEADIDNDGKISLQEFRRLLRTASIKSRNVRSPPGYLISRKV

[1] = Table 5, independent reaction 1 (first value in cell)
[2] = Table 5, independent reaction 2 (second value in cell)
[3] = Table 4, independent reaction 1 (first value in cell)
[4] = Table 4, independent reaction 2 (second value in cell)

Row | Substance | kcat, CPK1 (CPK1; [1]) | kcat, CPK1 (CPK1; [2]) | kcat, CPK10 (CPK10; [1]) | kcat, CPK10 (CPK10; [2]) | Kcat, CPK34 (CPK34; [1]) | Kcat, CPK34 (CPK34; [2]) | Kcat, CPK16 (CPK16; [3]) | Kcat, CPK16 (CPK16; [4]) | Kcat, CPK34 (CPK34; [3]) | Kcat, CPK34 (CPK34; [4])
1 | aDFLKRLLSaGMNPN [jfh-597] | 5790 nmol phosphate incorporated/min/mg enzyme | 5900 nmol phosphate incorporated/min/mg enzyme | 1264 nmol phosphate incorporated/min/mg enzyme | 1639 nmol phosphate incorporated/min/mg enzyme | 475 nmol phosphate incorporated/min/mg enzyme | 614 nmol phosphate incorporated/min/mg enzyme | – | – | – | –
2 | RYRRMERTSSMPRAS [jfh-097] | – | – | – | – | – | – | 3734 nmol phosphate incorporated/min/mg CPK | 2677 nmol phosphate incorporated/min/mg CPK | 502 nmol phosphate incorporated/min/mg CPK | 718 nmol phosphate incorporated/min/mg CPK
3 | KRFSFKKSFKLSGFSFKK [ach-400, reference compound] | – | – | – | – | – | – | 1795 nmol phosphate incorporated/min/mg CPK | 1429 nmol phosphate incorporated/min/mg CPK | 398 nmol phosphate incorporated/min/mg CPK | 541 nmol phosphate incorporated/min/mg CPK
4 | PLARTLSVAGLPGKK [ach-393, Syntide-2, reference compound] | 362 nmol phosphate incorporated/min/mg enzyme | 482 nmol phosphate incorporated/min/mg enzyme | 252 nmol phosphate incorporated/min/mg enzyme | 217 nmol phosphate incorporated/min/mg enzyme | 155 nmol phosphate incorporated/min/mg enzyme | 225 nmol phosphate incorporated/min/mg enzyme | – | – | – | –
5 | VKIISRIF[S]QRSFRR [jfh-515] | – | – | – | – | – | – | 5114 nmol phosphate incorporated/min/mg CPK | 4854 nmol phosphate incorporated/min/mg CPK | 223 nmol phosphate incorporated/min/mg CPK | 231 nmol phosphate incorporated/min/mg CPK
